Only some compounds are listed: those with a hit (about 2.1% of all), similar ones and a draw of the others.
APJ antagonist – blocks the human apelin receptor APJ; P35414; AID 2521; inhibition, % at 20 µM; hit rate 0.32% among 330,000; CHO-K1 APJ beta-arrestin complementation, luminescence;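 active = inhibition above about 40% at 20 µM, limit read from the data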;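 also: cells challenged with 10 nM apelin-13 agonist together with compound; plate controls were apelin-13 plus DMSO wells for no effect and DMSO wells lacking apelin-13 for full effect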
Target sequence (P35414 whole entry, looked up): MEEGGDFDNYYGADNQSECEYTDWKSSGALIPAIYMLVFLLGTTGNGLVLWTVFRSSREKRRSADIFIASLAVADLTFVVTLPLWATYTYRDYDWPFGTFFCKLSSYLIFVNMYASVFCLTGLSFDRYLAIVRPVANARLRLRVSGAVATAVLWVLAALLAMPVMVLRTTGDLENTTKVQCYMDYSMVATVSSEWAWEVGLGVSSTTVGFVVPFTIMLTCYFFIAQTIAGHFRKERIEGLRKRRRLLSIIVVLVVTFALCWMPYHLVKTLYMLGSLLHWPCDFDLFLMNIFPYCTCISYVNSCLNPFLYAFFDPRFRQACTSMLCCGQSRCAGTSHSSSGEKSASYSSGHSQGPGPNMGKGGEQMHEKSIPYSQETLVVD
APJ ag – APJ receptor agonism; hit rate 0.11% among 330,000; CHO-K1 APJ PathHunter beta-arrestin, luminescence; 0% DMSO wells, 100% apelin; activation, % at 20 µM;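 active = activation more than six SD over the plate average, tested at 20 µM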;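 also: 0% = DMSO alone and 100% = apelin-13 at 10 nM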
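Material: CHO-K1 APJ beta-arrestin complementation cell line; Input: cell density 1000 per well; Incubation: compound stimulation 90 min at 25 °C, detection 60 min; Signal: luminescence from split beta-galactosidase complementation, Galacton Star/Emerald II substrate; Controls: DMSO-only wells as negative, 10 nM Apelin-13 as positive control.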
CXCR6 inh – CXCR6 (human) receptor inhibition | O00574 | AID 602244 | hit rate 0.36% among 360,000 | CHO-K1 PathHunter CXCR6 beta-arrestin, luminescence | inhibition, % at 20 µM; in the data active = inhibition above about 34%, passing the limit was not always enough;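 also: antagonist mode with CXCL16 agonist at 10 nM final; 0% = 10 nM CXCL16 with DMSO and 100% = unstimulated wells without agonist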
m5-HT2A agonist – mouse HTR2A agonism via beta-arrestin recruitment. P35363. CHO-K1 mHTR2A beta-arrestin complementation, luminescence; percent of 30 µM serotonin response. activation, % at 7.6 µM. hit rate 0.66% among 360,000;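 active = activation above a run cutoff, the mean activation of all tested compounds plus 3 SD, cut at about 14% in these data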;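 also: 0% = plate median of compound wells and 100% = 30 µM serotonin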
EBI2 block – blocks human EBI2 receptor beta-arrestin signaling. P32249. EBI2 beta-arrestin recruitment, luminescence, 7a,25-OHC stimulated. inhibition, % at 5 µM. hit rate 0.81% among 360,000; in the data active = inhibition above about 38%;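 also: enzyme fragment complementation signal reports receptor beta-arrestin coupling in cells; 0% = agonist plus DMSO wells and 100% = wells without agonist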
CCR6 antag – blocks CCL20-driven beta-arrestin recruitment at human CCR6; P51684; inhibition, % at 20 µM; hit rate 0.49% among 340,000; CHO-K1 CCR6 PathHunter beta-arrestin, luminescence, CCL20-stimulated;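 active = compounds whose inhibition of the agonist-driven luminescence signal at 20 µM reaches about 50%, limit read from the data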;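 also: cells stimulated with CCL20 at 14 nM final; plate controls were DMSO with CCL20 for no effect and DMSO without agonist for full effect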
EBI2 antag conf – confirmation of human EBI2 receptor antagonists; EBI2 beta-arrestin luminescence, 7a,25-OHC antagonism; inhibition, % at 5 µM; hit rate 29% among 2,400; shares compounds with EBI2 block;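 active = inhibition of at least 50%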
EBI2 agonist – counter-screen for EBI2 antagonists: EBI2 agonist activity. shares compounds with EBI2 block. EBI2-expressing cells, agonist mode, luminescence, 60 min; 0% vehicle, 100% 7α,25-dihydroxycholesterol control. activation, % at 5 µM. 2,400 tested, under 10 active. AID 652000;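 active = activation of at least 50%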
bGal cs – counter-screen for EBI2 antagonists: E. coli beta-galactosidase inhibition | shares compounds with EBI2 block | AID 652176 | hit rate 1% among 2,400 | purified beta-galactosidase, luminescent Galacton Star, 15 min | inhibition, % at 5 µM;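 active = replicate-average signal at least 3 plate SD below neutral wells, shown as high inhibition, flagging enzyme-inhibiting false positives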;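 also: 0% = DMSO wells with enzyme and 100% = wells lacking enzyme; higher means stronger loss of beta-gal luminescence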
* = called active by the depositor; . = no result shown.

SMILES	APJ antagonist	APJ ag	CXCR6 inh	m5-HT2A agonist	EBI2 block	CCR6 antag	EBI2 antag conf	EBI2 agonist	bGal cs
O=C(COc1ccc(Br)cc1)N1CCN(Cc2ccc3c(c2)OCO3)CC1	-8	-1	-5	10	92*	10	70*	0	-9
C/C(O)=C(\C#N)C(=O)Nc1cc(Br)ccc1Br	-4	-3	-10	-4	7	3	.	.	.
Nc1c(C(=O)NCCN2CCOCC2)c2nc3ccccc3nc2n1Cc1ccccc1	12	-4	-2	2	74*	0	34	1	6
COC(=O)C1=C(c2ccc(OCc3ccccc3)cc2)C[C@@H]2CC[C@H]1N2C(=O)NCc1ccccc1C(F)(F)F	.	.	8	1	63*	.	23	-1	7
CSc1ccc(CN2CCN(C(=O)COc3ccc(C)cc3)CC2)cc1	-1	4	0	0	92*	7	71*	2	-4
CCOC(=O)[C@]12Cc3cc(OC)ccc3[C@H]1N(C1CCCCC1)C(=O)c1ccccc12	.	.	17	1	64*	.	21	1	-15
CCc1cc2c(cc1-c1csc(C/C(N)=N/O)n1)C(C)(C)CCC2(C)C	.	.	6	1	14	.	.	.	.
CCOC(=O)[C@]12Cc3c(cc(OC)c(OC)c3OC)[C@H]1N(CCC(=O)OC)C(=O)c1ccccc12	.	.	-4	-2	-4	.	.	.	.
OC(CNCCc1c[nH]c2ccccc12)C(F)(F)F (centres undefined)	-10	-2	2	-3	-9	15	.	.	.
COc1ccccc1CN1CCN(C(=O)COc2ccc3ccccc3c2)CC1	-7	-14	-6	-2	70*	9	47	4	2
N#CC1c2ccccc2-n2nncc2CN1S(=O)(=O)c1ccc(Cl)cc1 (centres undefined)	.	.	1	4	-7	11	.	.	.
COC(=O)C1=C(c2c(C)noc2C)C[C@@H]2CC[C@H]1N2C(=O)N1CCC(O)(c2ccc(Cl)cc2)CC1	7	-2	4	-4	42*	5	26	-1	-18
CNC(=O)O/N=C/c1nn(C(=O)C(C)(C)C)cc1Br	10	-1	-5	-1	-1	9	.	.	.
O=C(c1cc2cc(Br)ccc2[nH]1)N1CCC2(CC1)OCCO2	-5	-1	0	-7	84*	-9	67*	2	-1
C/C(=N/OC(=O)N(C)C)c1ncc(C(F)(F)F)cc1N1CCOCC1	-1	-2	-3	1	-17	-7	.	.	.
COC1=CC(=O)[C@]2(C=C1OC)OC[C@@H]1Oc3c(ccc4c3C=CC(C)(C)O4)C(=O)[C@@H]12	-3	10	.	.	.	-9	.	.	.
